Results published in ChEMBL document CHEMBL2169772, “Discovery of (2S)-1-[4-(2-{6-amino-8-[(6-bromo-1,3-benzodioxol-5-yl)sulfanyl]-9H-purin-9-yl}ethyl)piperidin-1-yl]-2-hydroxypropan-1-one (MPC-3100), a purine-based Hsp90 inhibitor” (J Med Chem, 2012).
Active and inactive are the calls of the source. The rule behind the calls is not given here.

Legend:
MV4-11 = assay: Cytotoxicity against human MV4-11 cells assessed as inhibition of tumor growth incubated for 72 hrs by luminometry; type: functional, cell-based; conditions: MV4-11, 72 h
How it was run: (§1)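 Cells seeded at 5000 per well in DMEM with 10% serum and left overnight. Compound added from DMSO dilutions (0.4% DMSO final) for 72 h. After 5 min at room temperature, ATPLite two-step lysis and substrate added, 5 min incubation, then luminescence read. Values are the mean of at least two experiments.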

HT-29 = assay: Cytotoxicity against human HT-29 cells assessed as inhibition of tumor growth incubated for 72 hrs by luminometry; type: functional, cell-based; conditions: HT-29, 72 h; how it was run: as §1
HCT-116 = assay: Cytotoxicity against human HCT116 cells assessed as inhibition of tumor growth incubated for 72 hrs by luminometry; type: functional, cell-based; conditions: HCT-116, 72 h; how it was run: as §1
[1] = Metabolic stability in human liver microsomes assessed as percent of residual drug in presence of NADPH incubated for 40 mins by LC-ESI-MS/MS method; type: ADME, Microsome; conditions: liver microsomes, read-out: Stability
How it was run: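 Test article incubated in duplicate with human liver microsomes (0.5 mg/mL protein) in 100 mM potassium phosphate pH 7.4. Started with 1 mM NADPH. Stopped with acetonitrile at 0, 10, 20 and 40 min. LC-MS/MS peak area at 40 min reported as percent of 0 min. No-NADPH control incubated for 40 min.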

Heat shock protein HSP90 [2] = molecular target: T1, Heat shock protein HSP90 (Homo sapiens, UniProt P07900+P08238); assay: Inhibition of human HSP90 in DU145 cells assessed as degradation of Her2 incubated for 24 hrs by Western blot method; type: cell-based
How it was run: (§2)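 Cells exposed to a range of concentrations for 24 h. Lysates analyzed by Western blot with Her2-, Hsp70- and Akt-specific antibodies.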

[3] = Cytotoxicity against human NCI-ADR-RES cells overexpressing P-gp 1 assessed as inhibition of tumor growth incubated for 72 hrs by luminometry; type: functional, cell-based; how it was run: as §1
NCI-N87 [4] = assay: Antitumor activity against human NCI-N87 cells xenografted in nude mouse assessed as tumor growth inhibition at 50 mg/kg, po qd for 22 days measured twice a week; type: functional; conditions: NCI-N87, 528 h, read-out: TGI
How it was run: (§3)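 Female nude mice (Crl:NU-Fox1nu) implanted subcutaneously in the right flank with 5 million NCI-N87 cells. At median tumor volume of roughly >100 mm3, randomized to 5 cohorts of 10. Dosed orally once daily for 22 days with vehicle (40% w/w Captisol) or 50, 75, 125 or 200 mg/kg. Tumor size and body weight measured at least twice weekly.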

NCI-H69 = assay: Cytotoxicity against human NCI-H69 cells assessed as inhibition of tumor growth incubated for 72 hrs by luminometry; type: functional, cell-based; conditions: NCI-H69, 72 h; how it was run: as §1
Heat shock protein HSP90 [5] = molecular target: T1, Heat shock protein HSP90; assay: Inhibition of human HSP90 in HCT116 cells assessed as degradation of Her2 incubated for 24 hrs by Western blot method; type: cell-based; how it was run: as §2
DU-145 = assay: Cytotoxicity against human DU145 cells assessed as inhibition of tumor growth incubated for 72 hrs by luminometry; type: functional, cell-based; conditions: DU-145, 72 h; how it was run: as §1
[6] = AUC in Swiss nude mouse at 2.5 mg/kg, iv by LC-ESI-MS/MS method; type: ADME, organism-based; parameters: dose 2.5 mg/kg, route intravenous; conditions: plasma
How it was run: (§4)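 Intravenous dose in mice, vehicle DMA/PEG300/EtOH/H2O 3/40/12/45. Sampling at 5, 15, 30, 60, 120, 240, 480 and 720 min, three or five animals per time point. Cardiac-puncture EDTA plasma. Acetonitrile protein precipitation with internal standard, then LC-ESI-MS/MS (10–10 000 ng/mL curve). Parameters by noncompartmental fit.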

Heat shock protein HSP90 [7] = molecular target: T1, Heat shock protein HSP90; assay: Inhibition of human HSP90 using BODIPY labelled geldanamycin as substrate by fluorescence polarization assay; type: protein assay
[8] = AUC in Swiss nude mouse at 10 mg/kg, po by LC-ESI-MS/MS method; type: ADME, organism-based; parameters: dose 10 mg/kg, route oral; conditions: plasma
How it was run: (§5)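 Mice dosed by oral gavage, vehicle DMA/PEG300/EtOH/H2O (3/40/12/45, v/v/v/v). Blood drawn by cardiac puncture into EDTA plasma. Three or five animals per time point. Plasma precipitated with acetonitrile plus internal standard. Quantified by LC-ESI-MS/MS against a 10–10 000 ng/mL standard curve with QC samples. Noncompartmental analysis.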

[9] = Permeability of the compound after 30 mins by PAMPA; type: ADME; conditions: read-out: permeability
How it was run: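 Double-sink PAMPA with donor solutions at pH 5.0, 6.2 and 7.4. Filter coated with phospholipid in dodecane. Sandwich incubated 30 min at 37 °C with stirring equivalent to a 40 μm aqueous boundary layer. Permeability calculated from UV spectra at 250–490 nm. Verapamil run as positive control.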

Heat shock protein HSP90 [10] = molecular target: T1, Heat shock protein HSP90; assay: Inhibition of human HSP90 in HCT116 cells assessed as induction of HSP70 incubated for 24 hrs by Western blot method; type: cell-based; conditions: HCT-116; how it was run: as §2
Mus musculus [11] = assay: Toxicity in nude mouse xenografted with human NCI-N87 cells assessed as effect on body weight at 50 mg/kg, po qd for 22 days measured twice a week; type: organism-based; parameters: dose 50 mg/kg, route oral; conditions: in vivo, 528 h; how it was run: as §3
Heat shock protein HSP90 [12] = molecular target: T1, Heat shock protein HSP90; assay: Inhibition of human HSP90 in HCT116 cells expressing Her2 gene assessed as degradation of Her2 after 4 hrs by luciferase reporter gene assay; type: cell-based; conditions: hct-116
How it was run: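 HCT116 cells stably transfected with Her2 kinase domain (aa 641–975) fused to firefly luciferase. Seeded at 10 000 per well in DMEM with 10% serum and left overnight. Compound added from DMSO (0.4% final) for 4 h. Steady-Glo added at room temperature for 5 min, then luminescence read.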

NCI-N87 [13] = assay: Antitumor activity against human NCI-N87 cells xenografted in nude mouse assessed as tumor regression at 125 mg/kg, po qd for 22 days measured twice a week; conditions: 528 h
NCI-N87 [14] = assay: Cytotoxicity against human NCI-N87 cells assessed as inhibition of tumor growth incubated for 72 hrs by luminometry; type: functional, cell-based; conditions: NCI-N87, 72 h; how it was run: as §1
Mus musculus [15] = assay: Hepatic clearance in Swiss nude mouse at 2.5 mg/kg, iv by LC-ESI-MS/MS method; type: ADME, organism-based, Liver; parameters: dose 2.5 mg/kg, route intravenous; conditions: in vivo; how it was run: as §4
[16] = AUC in Swiss nude mouse at 100 mg/kg, po by LC-ESI-MS/MS method; type: ADME, organism-based; parameters: dose 100 mg/kg, route oral; conditions: plasma
How it was run: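 Single oral gavage in mice, vehicle 40% Captisol in phosphate buffer. EDTA plasma from cardiac puncture. Acetonitrile precipitation with internal standard, then LC-ESI-MS/MS quantitation against a 10–10 000 ng/mL standard curve. Cmax and AUC by noncompartmental analysis.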

Mus musculus [17] = assay: Inhibition of HSP90 in human NCI-N87 cells xenografted nude mouse liver assessed as induction of HSP70 mRNA expression at 50 to 200 mg/kg, po qd for 22 days; type: functional, organism-based
Mus musculus [18] = assay: Inhibition of HSP90 in human NCI-N87 cells xenografted nude mouse tumor assessed as induction of HSP70 mRNA expression at 50 to 200 mg/kg, po qd for 22 days; type: functional, organism-based
[19] = Tmax in Swiss nude mouse at 10 mg/kg, po by LC-ESI-MS/MS method; type: ADME, organism-based; parameters: dose 10 mg/kg, route oral; conditions: in vivo; how it was run: as §5
BT-474 = assay: Cytotoxicity against human BT474 cells assessed as inhibition of tumor growth incubated for 72 hrs by luminometry; type: functional, cell-based; conditions: BT-474, 72 h; how it was run: as §1
Heat shock protein HSP90 [20] = molecular target: T1, Heat shock protein HSP90; assay: Inhibition of human HSP90 in NCI-N87 cells assessed induction of HSP70 incubated for 24 hrs by Western blot method; type: cell-based; how it was run: as §2

- remaining at 40 min [1]: 42%
- inhibition (Heat shock protein HSP90 [2]; DU-145): Dose-dependent effect
- IC50 (Heat shock protein HSP90 [2]; du-145): 0.1 µM
- inhibition (Heat shock protein HSP90 [5]; HCT-116): Dose-dependent effect
- IC50 (Heat shock protein HSP90 [5]; hct-116): 0.1 µM
- AUC [6]: 2.11 µg·h/mL
- IC50 (Heat shock protein HSP90 [7]): 0.14 µM
- AUC [8]: 3.21 µg·h/mL
- Papp at 0.5 h [9]: > 3500 nm/s
- inhibition (Heat shock protein HSP90 [10]): Dose-dependent effect
- IC50 (Heat shock protein HSP90 [12]): 0.06 µM
- CLH (Mus musculus [15]): 1.187 L/h/kg
- AUC [16]: 81.8 µg·h/mL
- Tmax [19]: 15 min
- inhibition (Heat shock protein HSP90 [20]): Dose-dependent effect
Structure (SMILES): C[C@H](O)C(=O)N1CCC(CCn2c(Sc3cc4c(cc3Br)OCO4)nc3c(N)ncnc32)CC1
- IC50 (MV4-11): 0.25 µM
- IC50 (HT-29): 0.42 µM
- IC50 (HCT-116): 0.54 µM
- IC50 [3]: 4.3 µM
- inhibition in vivo at 50 mg/kg (NCI-N87 [4]): 37%
- IC50 (NCI-H69): 0.15 µM
- IC50 (DU-145): 0.53 µM
- Activity (Mus musculus [11]): Non-toxic
- tumor regression at 125 mg/kg (NCI-N87 [13]): 10%
- IC50 (NCI-N87 [14]): 0.2 µM
- inhibition (Mus musculus [17]): Active
- inhibition (Mus musculus [18]): Active
- IC50 (BT-474): 0.55 µM
